From ChEMBL document CHEMBL4406834, “Phenylthiazoles with nitrogenous side chain: An approach to overcome molecular obesity” (Eur J Med Chem, 2019)
Converted amounts (≈) assume the structure as drawn. The source made the active and inactive calls. No cut-off for these calls is given here.

Key:
[1] = test system: Enterococcus faecalis; assay: Bactericidal activity against vancomycin-resistant Enterococcus faecalis ATCC 51299 incubated for 18 to 20 hrs followed by replating on tryptic soy agar plate and further incubated for 18 to 24 hrs by CLSI-based broth microdilution assay; type: functional
Method in brief: (§1)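 MBC: after the broth microdilution MIC (CAMHB, ~5 × 10^5 CFU/mL, 37 °C, 18-20 h), 4 µL from wells without growth plated onto tryptic soy agar. Plates incubated 37 °C for 18-20 h. MBC is the lowest concentration giving 99.9% reduction in growth.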

[2] = test system: Staphylococcus aureus; assay: Antibacterial activity against vancomycin-resistant Staphylococcus aureus 10 after 18 to 20 hrs by CLSI-based broth microdilution assay; type: functional
Method in brief: (§2)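 Broth microdilution per CLSI. Strains grown aerobically overnight on tryptone soy agar at 37 °C, adjusted to 0.5 McFarland, then diluted in cation-adjusted Mueller-Hinton broth to about 5 × 10^5 CFU/mL. Compounds (10 mg/mL DMSO stocks) serially diluted. Incubated aerobically at 37 °C for 18-20 h. MIC is the lowest concentration with no visible growth.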

[3] = test system: Klebsiella pneumoniae; assay: Bactericidal activity against Klebsiella pneumoniae BAA-1706; type: functional
[4] = Safety index, ratio of non-toxic concentration for human Caco2 cells to MIC for methicillin-resistant Staphylococcus aureus NRS384 USA300; type: toxicity
Method in brief: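 Caco-2 cells exposed to compound in triplicate at 32, 64 and 128 µg/mL for 2 h, then MTS reagent for 4 h, absorbance at OD490. Viability expressed as percent of DMSO control. Highest non-toxic concentration divided by the broth microdilution MIC against MRSA USA300.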

[5] = test system: Escherichia coli; assay: Antibacterial activity against TolC-deficient Escherichia coli JW55031; type: functional
[6] = test system: Listeria monocytogenes; assay: Bactericidal activity against Listeria monocytogenes ATCC 19111 incubated for 18 to 20 hrs followed by replating on tryptic soy agar plate and further incubated for 18 to 24 hrs by CLSI-based broth microdilution assay; type: functional
[7] = test system: Listeria monocytogenes; assay: Antibacterial activity against Listeria monocytogenes ATCC 19111 after 18 to 20 hrs by CLSI-based broth microdilution assay; type: functional
[8] = test system: Staphylococcus aureus; assay: Bactericidal activity against methicilline-resistant Staphylococcus aureus NRS123 USA400 incubated for 18 to 20 hrs followed by replating on tryptic soy agar plate and further incubated for 18 to 24 hrs by CLSI-based broth microdilution assay; type: functional; method in brief: as §1
[9] = test system: Klebsiella pneumoniae; assay: Antibacterial activity against Klebsiella pneumoniae BAA-1706; type: functional
[10] = test system: Staphylococcus aureus; assay: Antibacterial activity against vancomycin-resistant Staphylococcus aureus 12 after 18 to 20 hrs by CLSI-based broth microdilution assay; type: functional; method in brief: as §2
[11] = test system: Streptococcus pneumoniae; assay: Antibacterial activity against methicillin-resistant Streptococcus pneumoniae ATCC 700677 after 18 to 20 hrs by CLSI-based broth microdilution assay; type: functional; method in brief: as §2
[12] = Aqueous solubility of the compound in phosphate buffered saline assessed as concentration that produces no precipitate measured as OD at 540 nm; type: physicochemical
[13] = test system: Enterococcus faecium; assay: Antibacterial activity against vancomycin-resistant Enterococcus faecium ATCC 700221 after 18 to 20 hrs by CLSI-based broth microdilution assay; type: functional; method in brief: as §2
[14] = test system: Streptococcus pneumoniae; assay: Antibacterial activity against cephalosporin-resistant Streptococcus pneumoniae ATCC 51916 after 18 to 20 hrs by CLSI-based broth microdilution assay; type: functional; method in brief: as §2
[15] = test system: Escherichia coli; assay: Bactericidal activity against Escherichia coli BW25113; type: functional
[16] = test system: Staphylococcus aureus; assay: Bactericidal activity against methicilline-resistant Staphylococcus aureus NRS385 USA500 incubated for 18 to 20 hrs followed by replating on tryptic soy agar plate and further incubated for 18 to 24 hrs by CLSI-based broth microdilution assay; type: functional; method in brief: as §1
[17] = test system: Staphylococcus aureus; assay: Bactericidal activity against methicilline-resistant Staphylococcus aureus NRS384 USA300 incubated for 18 to 20 hrs followed by replating on tryptic soy agar plate and further incubated for 18 to 24 hrs by CLSI-based broth microdilution assay; type: functional; method in brief: as §1
[18] = test system: Staphylococcus epidermidis; assay: Antibacterial activity against methicillin-resistant Staphylococcus epidermidis NRS101 after 18 to 20 hrs by CLSI-based broth microdilution assay; type: functional; method in brief: as §2
[19] = test system: Staphylococcus aureus; assay: Antibacterial activity against methicilline-resistant Staphylococcus aureus NRS386 USA700 after 18 to 20 hrs by CLSI-based broth microdilution assay; type: functional; method in brief: as §2
[20] = test system: Staphylococcus epidermidis; assay: Bactericidal activity against methicillin-resistant Staphylococcus epidermidis NRS101 incubated for 18 to 20 hrs followed by replating on tryptic soy agar plate and further incubated for 18 to 24 hrs by CLSI-based broth microdilution assay; type: functional
[21] = test system: Staphylococcus aureus; assay: Bactericidal activity against vancomycin-resistant Staphylococcus aureus 12 incubated for 18 to 20 hrs followed by replating on tryptic soy agar plate and further incubated for 18 to 24 hrs by CLSI-based broth microdilution assay; type: functional; method in brief: as §1
[22] = test system: Streptococcus pneumoniae; assay: Bactericidal activity against methicillin-resistant Streptococcus pneumoniae ATCC 700677 incubated for 18 to 20 hrs followed by replating on tryptic soy agar plate and further incubated for 18 to 24 hrs by CLSI-based broth microdilution assay; type: functional; method in brief: as §1
[23] = test system: Acinetobacter baumannii; assay: Antibacterial activity against Acinetobacter baumannii ATCC 19606; type: functional; conditions: ATCC 19606 = CIP 70.34 = JCM 6841
[24] = test system: Staphylococcus aureus; assay: Bactericidal activity against methicillin-resistant Staphylococcus aureus USA400 assessed as reduction in bacterial burden at 5 times MIC after 4 hrs by time kill assay; type: functional, organism-based
[25] = test system: Staphylococcus aureus; assay: Antibacterial activity against methicilline-resistant Staphylococcus aureus NRS385 USA500 after 18 to 20 hrs by CLSI-based broth microdilution assay; type: functional; method in brief: as §2
[26] = test system: Escherichia coli; assay: Bactericidal activity against Escherichia coli ATCC 25922; type: functional
[27] = test system: Staphylococcus aureus; assay: Antibacterial activity against methicilline-resistant Staphylococcus aureus NRS-119 after 18 to 20 hrs by CLSI-based broth microdilution assay; type: functional; method in brief: as §2
[28] = test system: Staphylococcus aureus; assay: Antibacterial activity against methicillin-resistant Staphylococcus aureus NRS384 USA300 after 18 to 20 hrs by broth microdilution assay; type: functional; method in brief: as §2
[29] = test system: Staphylococcus aureus; assay: Bactericidal activity against methicilline-sensitive Staphylococcus aureus NRS-107 incubated for 18 to 20 hrs followed by replating on tryptic soy agar plate and further incubated for 18 to 24 hrs by CLSI-based broth microdilution assay; type: functional; method in brief: as §1
[30] = test system: Staphylococcus aureus; assay: Bactericidal activity against methicilline-resistant Staphylococcus aureus NRS-119 incubated for 18 to 20 hrs followed by replating on tryptic soy agar plate and further incubated for 18 to 24 hrs by CLSI-based broth microdilution assay; type: functional; method in brief: as §1
[31] = test system: Staphylococcus aureus; assay: Antibacterial activity against methicilline-resistant Staphylococcus aureus NRS123 USA400 after 18 to 20 hrs by CLSI-based broth microdilution assay; type: functional; method in brief: as §2
[32] = test system: Pseudomonas aeruginosa; assay: Antibacterial activity against Pseudomonas aeruginosa ATCC 27853; type: functional
[33] = test system: Staphylococcus aureus; assay: Antibacterial activity against methicilline-sensitive Staphylococcus aureus NRS-107 after 18 to 20 hrs by CLSI-based broth microdilution assay; type: functional; method in brief: as §2
[34] = test system: Staphylococcus aureus; assay: Bactericidal activity against methicilline-sensitive Staphylococcus aureus ATCC 6538 incubated for 18 to 20 hrs followed by replating on tryptic soy agar plate and further incubated for 18 to 24 hrs by CLSI-based broth microdilution assay; type: functional; method in brief: as §1
[35] = test system: Streptococcus pneumoniae; assay: Bactericidal activity against cephalosporin-resistant Streptococcus pneumoniae ATCC 51916 incubated for 18 to 20 hrs followed by replating on tryptic soy agar plate and further incubated for 18 to 24 hrs by CLSI-based broth microdilution assay; type: functional; method in brief: as §1

SMILES	MBC [1] [µg/mL]	MIC [2] [µg/mL]	MBC [3] [µg/mL]	selectivity ratio [4]	MIC [5] [µg/mL]	MBC [6] [µg/mL]	MIC [7] [µg/mL]	MBC [8] [µg/mL]	MIC [9] [µg/mL]	MIC [10] [µg/mL]	MIC [11] [µg/mL]	solubility kinetic [12] [µM]	MIC [13] [µg/mL]	MIC [14] [µg/mL]	MBC [15] [µg/mL]	MBC [16] [µg/mL]	MBC [17] [µg/mL]	MIC [18] [µg/mL]	MIC [19] [µg/mL]	MBC [20] [µg/mL]	other results
C/C(=N\NC(=N)N)c1sc(-c2ccc(N3CCCC(C)C3)cc2)nc1C (stereo not given)	32 (≈ 86.4 µM)	8 (≈ 21.6 µM)	32 (≈ 86.4 µM)	8	8 (≈ 21.6 µM)	8 (≈ 21.6 µM)	2 (≈ 5.4 µM)	16 (≈ 43.2 µM)	16 (≈ 43.2 µM)	8 (≈ 21.6 µM)	8 (≈ 21.6 µM)	435 (≈ 161 µg/mL)	4 (≈ 10.8 µM)	8 (≈ 21.6 µM)	32 (≈ 86.4 µM)	16 (≈ 43.2 µM)	16 (≈ 43.2 µM)	4 (≈ 10.8 µM)	8 (≈ 21.6 µM)	8 (≈ 21.6 µM)	MBC [21]: 8 µg/mL (≈ 21.6 µM); MBC [22]: 32 µg/mL (≈ 86.4 µM); MIC [23]: 32 µg/mL (≈ 86.4 µM); inhibition [24]: Active; MIC [25]: 8 µg/mL (≈ 21.6 µM); MBC [26]: 32 µg/mL (≈ 86.4 µM); MIC [27]: 8 µg/mL (≈ 21.6 µM); MIC [28]: 4 µg/mL (≈ 10.8 µM); MBC [29]: 16 µg/mL (≈ 43.2 µM); MBC [30]: 16 µg/mL (≈ 43.2 µM); MIC [31]: 8 µg/mL (≈ 21.6 µM); MIC [32]: > 64 µg/mL; MIC [33]: 8 µg/mL (≈ 21.6 µM); MBC [34]: 16 µg/mL (≈ 43.2 µM); MBC [35]: 16 µg/mL (≈ 43.2 µM)
C/C(=N\NC(=N)N)c1sc(-c2ccc(N3CCCCC3)cc2)nc1C	64 (≈ 180 µM)	4 (≈ 11.2 µM)	64 (≈ 180 µM)	16	32 (≈ 89.8 µM)	16 (≈ 44.9 µM)	8 (≈ 22.4 µM)	16 (≈ 44.9 µM)	64 (≈ 180 µM)	4 (≈ 11.2 µM)	8 (≈ 22.4 µM)	480 (≈ 171 µg/mL)	8 (≈ 22.4 µM)	8 (≈ 22.4 µM)	64 (≈ 180 µM)	32 (≈ 89.8 µM)	16 (≈ 44.9 µM)	8 (≈ 22.4 µM)	4 (≈ 11.2 µM)	8 (≈ 22.4 µM)	MBC [21]: 16 µg/mL (≈ 44.9 µM); MBC [22]: 16 µg/mL (≈ 44.9 µM); MIC [23]: 32 µg/mL (≈ 89.8 µM); inhibition [24]: Active; MIC [25]: 8 µg/mL (≈ 22.4 µM); MBC [26]: 64 µg/mL (≈ 180 µM); MIC [27]: 4 µg/mL (≈ 11.2 µM); MIC [28]: 4 µg/mL (≈ 11.2 µM); MBC [29]: 8 µg/mL (≈ 22.4 µM); MBC [30]: 16 µg/mL (≈ 44.9 µM); MIC [31]: 8 µg/mL (≈ 22.4 µM); MIC [32]: > 64 µg/mL; MIC [33]: 4 µg/mL (≈ 11.2 µM); MBC [34]: 8 µg/mL (≈ 22.4 µM); MBC [35]: 16 µg/mL (≈ 44.9 µM)
